Most compounds without a hit are left out; they make up all but 1.8% or so of the library.
Gli-Sufu antag = Gli-Sufu pathway antagonists, primary screen, luciferase luminescence, Sufu-KO-LIGHT cells, uHTS; Sufu-KO-LIGHT fibroblasts, Gli luciferase reporter luminescence; inhibition, % at 5 µM; hit rate 0.74% among 340,000; AID 588413, 2011;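 active means inhibition above about 55%, limit read from the data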;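 further: 0% = DMSO-treated cells and 100% = wells with medium but no cells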
GalR3 antagonist = GalR3 antagonists in HEK293 cells, primary screen, cell-based, fluorescence readout; inhibition, % at 3 µM; HEK293 GalR3-CNG cAMP membrane potential fluorescence; galR3 body fused to GalR1 C-terminus; hit rate 0.44% among 360,000; AID 651719, 2012;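 active means inhibition above the screen-wide average plus 3 SD, cut at about 13% in these data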;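 further: forskolin and galanin both at EC90 stimulate the cells; cAMP rise reported by CNG channel membrane potential dye signal; 0% = forskolin plus galanin with DMSO and 100% = forskolin alone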
Jurkat NFkB inh = inhibitors of induced NF-kB luciferase reporter, primary screen, TCR NF-kB activation inhibitor project, cell-based, luminescence, uHTS. Jurkat, PMA/ionomycin-induced NF-kB luciferase reporter. inhibition, % at 4 µM. hit rate 0.53% among 330,000. AID 435003, 2010; in the data active means inhibition above about 50%
NR2E3 ag-1 = NR2E3 agonists in two-hybrid cells, primary screen, cell-based, luminescence, CHO-S, Gal4-NCOR/VP16-NR2E3; inhibition of corepressor binding, % at 3.98 µM; luciferase; hit rate 0.35% among 360,000; AID 602229, 2012;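 active means inhibition above the mean of all tested compounds plus 3 SD, cut at about 70% in these data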;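 further: 0% = DMSO with NR2E3 transfected cells and 100% = cells lacking NR2E3 construct; higher means lower luciferase signal from less NR2E3 corepressor binding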
Target sequence (Q9Y5X4 whole entry, looked up, the tested form may be a part): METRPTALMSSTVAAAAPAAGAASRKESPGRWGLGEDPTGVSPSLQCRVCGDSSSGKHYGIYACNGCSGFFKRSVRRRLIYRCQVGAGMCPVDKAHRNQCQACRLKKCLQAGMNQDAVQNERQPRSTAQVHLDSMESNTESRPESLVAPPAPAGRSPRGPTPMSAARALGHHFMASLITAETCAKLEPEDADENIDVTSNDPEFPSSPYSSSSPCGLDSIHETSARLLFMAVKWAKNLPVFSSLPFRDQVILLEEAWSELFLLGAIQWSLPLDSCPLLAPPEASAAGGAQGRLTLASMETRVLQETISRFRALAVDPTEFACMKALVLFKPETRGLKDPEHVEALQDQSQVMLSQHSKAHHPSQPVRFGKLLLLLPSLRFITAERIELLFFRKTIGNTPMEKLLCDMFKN
NR2E3 ag-2 = inhibitors of NR2E3-RetCOR corepressor binding, primary screen, NR2E3 agonist project, biochemical, TR-FRET, GST-NR2E3, biotin-RetCOR. Photoreceptor-specific nuclear receptor (Homo sapiens), Q9Y5X4. 1536-well. inhibition of corepressor binding, % at 4.78 µM. hit rate 0.12% among 320,000. AID 2300, 2010;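 active means percent inhibition above the cutoff of mean plus 3 SD of all tested compounds, set per screening campaign, cut at about 20% in these data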;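 further: 0% = DMSO wells and 100% = biotin wells as full block of FRET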
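system = GST-tagged NR2E3 plus biotinylated RetCOR corepressor | input = 1.35 nM GST-NR2E3 | also added = 7 nM biotin-RetCOR | schedule = 5 h incubation at 4 °C | measured by = TR-FRET with europium anti-GST and streptavidin-D2, 340 nm excitation | read-out = percent loss of FRET ratio relative to control wells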
697 NFkB inh = inhibitors of PMA/ionomycin-induced NF-kB reporter, 697 cells, primary screen, B-cell NF-kB inhibitor project, cell-based, luminescence, uHTS; 697 B-cell NF-kB luciferase reporter, 16 h; hit rate 0.33% among 330,000; inhibition, % at 4 µM; in the data active means inhibition above about 35%
Gli antag conf = Gli-SUFU pathway antagonists, confirmation, single concentration, luciferase luminescence, Sufu-KO-LIGHT cells; inhibition, % at 5 µM; shares compounds with Gli-Sufu antag; Gli luciferase reporter; hit rate 40% among 2,500; AID 602428, 2012;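 active means mean inhibition at 5 µM reaching about 45%, limit read from the data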;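 further: plate controls were DMSO-treated cells for no effect and wells lacking cells for full effect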
Gli cytotox = cytotoxicity in Sufu-KO-LIGHT cells, confirmation, cytotoxicity control for Gli-SUFU antagonist project, cell-based, ATP luminescence, single concentration; shares compounds with Gli-Sufu antag; cytotoxicity, % at 5 µM; hit rate 32% among 2,500; AID 651994, 2013;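 active means mean cytotoxicity at 5 µM above about 25%, limit read from the data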;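 further: cells exposed to compound overnight for roughly 16 to 18 hours; plate controls were DMSO wells with cells for no effect and medium without cells for full effect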
Wnt3a cs = Wnt3a reporter signal inhibition, confirmation, counter-screen for Gli-SUFU antagonist project, Wnt-LIGHT cells, luminescence, single concentration | shares compounds with Gli-Sufu antag | Wnt3a-driven luciferase reporter | inhibition, % at 6.25 µM | hit rate 20% among 2,500 | AID 651995, 2013;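 active means mean inhibition above about 25%, limit read from the data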
Active calls of the source: *; / = no result shown.

SMILES	Gli-Sufu antag	GalR3 antagonist	Jurkat NFkB inh	NR2E3 ag-1	NR2E3 ag-2	697 NFkB inh	Gli antag conf	Gli cytotox	Wnt3a cs
C/C(=N\Nc1cc(N2CCCCC2)nc(C)n1)c1ccc(Br)cc1	79*	-9	14	25	1	-50	52*	45*	22
CSc1nnc(-c2ccc([N+](=O)[O-])cc2)o1	93*	6	2	0	4	-3	24	0	1
CCOc1ccc(/C=N/Nc2ccccn2)cc1OC	-52	-1	-100	-50	1	-90	/	/	/
CCCCCn1c(CN2CCN(c3cc(Cl)ccc3C)CC2)nc2c1c(=O)[nH]c(=O)n2C	54	-3	13	-24	0	-9	26	23	-29
COc1ccc(S(=O)(=O)N(CCc2ccccc2)CC(=O)N/N=C/c2ccc3c(c2)OCO3)cc1	-1	-3	2	-2	1	17	/	/	/
CCCCCc1ccc(-c2cn(CCCOCc3ccccc3)nn2)cc1	14	-4	-1	30	2	19	/	/	/
Cc1csc(=Nc2cccnc2)n1Cc1ccco1	55*	-9	8	-17	1	1	4	0	-22
O=c1nc2ccccc2c(NS(=O)(=O)c2ccccc2)n1-c1ccccc1	83*	-5	-14	-26	3	-5	27	15	-15
O=C(CCNC(=O)c1ccc([N+](=O)[O-])cc1)Nc1cccc(S(=O)(=O)N2CCOCC2)c1	6	-4	-1	8	2	-1	/	/	/
COc1cccc(C(C(=O)NC2CCCC2)N(C(=O)c2ccco2)c2ccccc2)c1OC (stereo not drawn)	-5	-8	21	-16	-1	9	/	/	/
C[C@H](O)[C@@H]1C(=O)N2CCc3c([nH]c4c(-c5ccccc5)cccc34)[C@@H]2C[C@@H]1N(C)C(=O)c1ccccc1F	/	-7	/	/	/	/	/	/	/
CNCCCOc1ccc(C)cc1Br	1	-3	9	-15	-3	-8	/	/	/
Cc1oc(C(C)(C)C)cc1C(=O)Nc1cccc(/C=C\C(=O)O)c1	-11	-5	9	-17	-1	-2	/	/	/
COc1cccc(-c2nc(CS(=O)(=O)CC(=O)NCCN3CCOCC3)c(C)o2)c1	77*	-2	7	-2	5	-5	21	-1	-6
COc1cccc(CN2CC(C(=O)NCCOc3ccccc3)CCC2=O)c1 (stereo not drawn)	-6	-5	-2	-40	0	-15	/	/	/
CCn1c(=NC(=O)CS(=O)(=O)c2ccccc2)sc2cccc(OC)c21	67*	-5	34	6	-2	-38	67*	22	12
CCN(CC)CCNc1ccc(C)c2sc3ccc(O)cc3c(=O)c12	67*	-4	/	-17	/	/	69*	12	-45

Screens: PubChem BioAssay, several laboratories
